Sampled rows, rich in hits. Any-hit rate of the full collection: about 1.5%.
CXCR6 block – CXCR6 receptor inhibitors, primary screen, cell-based, beta-arrestin, luminescence, CHO-K1 PathHunter, 1536-well; C-X-C chemokine receptor type 6 (Homo sapiens), O00574; inhibition, % at 20 µM; 0.36% of 360,000 active; in the data active = inhibition above about 34%, passing the limit was not always enough;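 note: antagonist mode with CXCL16 agonist at 10 nM final; 0% = 10 nM CXCL16 with DMSO and 100% = unstimulated wells without agonist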
EBI2 block – EBI2 receptor antagonists, beta-arrestin recruitment, primary screen, cell-based, luminescence, 7a,25-OHC stimulation, uHTS; 7a,25-OHC stimulated; inhibition, % at 5 µM; 0.81% of 360,000 active; AID 651636, 2012; in the data active = inhibition above about 38%;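 note: enzyme fragment complementation signal reports receptor beta-arrestin coupling in cells; 0% = agonist plus DMSO wells and 100% = wells without agonist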
Target sequence (P32249 whole entry, looked up, the tested form may be a part): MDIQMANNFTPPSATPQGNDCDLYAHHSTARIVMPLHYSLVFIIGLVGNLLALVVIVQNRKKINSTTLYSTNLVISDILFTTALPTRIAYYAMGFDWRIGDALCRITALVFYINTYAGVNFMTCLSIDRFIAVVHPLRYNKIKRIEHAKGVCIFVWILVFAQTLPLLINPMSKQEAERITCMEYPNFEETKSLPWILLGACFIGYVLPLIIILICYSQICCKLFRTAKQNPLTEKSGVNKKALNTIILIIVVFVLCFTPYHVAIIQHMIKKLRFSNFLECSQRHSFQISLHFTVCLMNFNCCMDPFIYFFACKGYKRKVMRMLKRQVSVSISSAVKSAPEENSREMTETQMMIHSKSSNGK
CCR6 antag – CCR6 receptor antagonists, primary screen, cell-based, CHO-K1, luminescence, beta-arrestin, uHTS. AID 493098, 2011. C-C chemokine receptor type 6 (Homo sapiens), P51684. inhibition, % at 20 µM. CHO-K1 CCR6 PathHunter beta-arrestin, CCL20-stimulated. 0.49% of 340,000 active;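 active = compounds whose inhibition of the agonist-driven luminescence signal at 20 µM reaches about 50%, limit read from the data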;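 note: cells stimulated with CCL20 at 14 nM final; plate controls were DMSO with CCL20 for no effect and DMSO without agonist for full effect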
APJ antagonist – antagonists of human apelin receptor APJ, primary screen, CHO-K1 cells, beta-arrestin complementation, luminescence; P35414; inhibition, % at 20 µM; 0.32% of 330,000 active;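 active = inhibition above about 40% at 20 µM, limit read from the data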;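 note: cells challenged with 10 nM apelin-13 agonist together with compound; plate controls were apelin-13 plus DMSO wells for no effect and DMSO wells lacking apelin-13 for full effect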
APJ ag – agonists of human apelin receptor APJ, primary screen, CHO-K1 cells, PathHunter beta-arrestin, luminescence | 0% DMSO wells, 100% apelin | activation, % at 20 µM | P35414 | 0.11% of 330,000 active;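 active = activation more than six SD over the plate average, tested at 20 µM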;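 note: 0% = DMSO alone and 100% = apelin-13 at 10 nM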
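assay system = CHO-K1 APJ beta-arrestin complementation cell line | input = cell density 1000 per well | dosing = compound 20 µM once, DMSO 1% | timing = compound 90 min 25 °C, reagent 1 h | measured by = luminescence from split beta-galactosidase complementation, Galacton Star/Emerald II substrate | read-out basis = APJ agonist activity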
EBI2 conf – EBI2 antagonist hit retest, beta-arrestin, confirmation, cell-based, single concentration, luminescence, 7a,25-OHC stimulation | AID 651997, 2013 | shares compounds with EBI2 block | 29% of 2,400 active | 7a,25-OHC antagonism | inhibition, % at 5 µM;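 active = inhibition of at least 50%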
EBI2 ag – EBI2 agonist activity of antagonist hits, confirmation, counter-screen for EBI2 antagonist project, cell-based, single concentration, agonist mode, luminescence | shares compounds with EBI2 block | EBI2-expressing cells, 60 min; 0% vehicle, 100% 7α,25-dihydroxycholesterol control | activation, % at 5 µM | 2,400 tested, under 10 active;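 active = activation of at least 50%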
bGal cs – E. coli beta-galactosidase enzyme inhibition, confirmation, counter-screen for EBI2 antagonist project, biochemical, luminescence, single concentration. shares compounds with EBI2 block. purified beta-galactosidase, luminescent Galacton Star, 15 min. inhibition, % at 5 µM. 1% of 2,400 active;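 active = replicate-average signal at least 3 plate SD below neutral wells, shown as high inhibition, flagging enzyme-inhibiting false positives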;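 note: 0% = DMSO wells with enzyme and 100% = wells lacking enzyme; higher means stronger loss of beta-gal luminescence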
An asterisk follows results filed as active; · = not tested or not shown.

SMILES	CXCR6 block	EBI2 block	CCR6 antag	APJ antagonist	APJ ag	EBI2 conf	EBI2 ag	bGal cs
Nc1ccc2c(c1)Cc1cc([N+](=O)[O-])ccc1-2	5.6	0.9	17.1	13.9	-3.3	·	·	·
Cc1cccc(/C=N/NC(=O)c2cc(-c3cccnc3)nc3c2c(C)nn3-c2ccccc2)c1	8.5	43.5*	4.6	-3.2	-1.0	38.0	-1.5	-16.1
Cc1ccc2nc3n(c(=O)c2c1)-c1ccc(Cl)cc1C(=O)NC3CC(C)C (stereo not given)	·	·	·	11.2	-2.0	·	·	·
CCC(=O)c1ccc(OCC(O)CN2CCOCC2)cc1 (stereo not given)	-0.4	-4.7	-4.4	8.6	-1.6	·	·	·
COc1cc(-c2ccc3c(=O)c4ccccc4n(C)c3c2)cc(OC)c1OC	1.4	-37.6	0.6	7.4	12.8	·	·	·
Cc1cc(C(=O)NCC(=O)OCC(=O)N(C2CCCCC2)C2CCCCC2)ccc1[N+](=O)[O-]	-2.1	81.5*	11.1	8.1	-3.2	46.8	-1.4	-8.2
O=C(C1=C[C@@H](c2ccc(Br)cc2)C[C@@H](OCc2ccc(CO)cc2)O1)N1CCN(Cc2ccc3c(c2)OCO3)CC1	4.3	40.9*	6.2	-18.5	2.1	-1.1	-1.0	-13.7
COc1cc(/C=N/NC(=O)c2nc(-c3ccccc3)n(-c3ccccc3)n2)ccc1O	-4.3	5.9	7.9	-25.4	-1.4	·	·	·
Cc1oc2ccc(O)cc2c1C(=O)c1ccc([N+](=O)[O-])cc1	-26.0	-16.5	1.6	-48.5	10.2	·	·	·
OC(c1ccccc1)(c1ccccc1)C1CCN(CCCOc2ccc3c(c2)CCCC3)CC1	-11.0	3.4	·	·	·	·	·	·
CC(=O)NC(c1ccccc1)c1nc(-c2cc(F)cc(F)c2)cs1 (stereo not given)	-6.2	-9.8	·	·	·	·	·	·
CCOc1ccc(NC(=S)Nc2ccc(OC(F)(F)F)cc2)cc1	0.7	75.8*	-7.2	20.5	-1.5	53.4*	-1.0	-19.3
OC(CC1CC12c1ccccc1-c1ncccc12)(c1ccccc1)c1ccccc1 (stereo not given)	15.4	47.1*	13.6	-4.7	0.2	39.4	-0.2	3.5
Cc1cc2c(cc1C)NC(=O)C(C)CN2 (stereo not given)	-1.2	6.9	·	·	·	·	·	·
CC(C)Nc1ncnc2c1ncn2[C@H]1CN(Cc2ccc(F)cc2)C[C@@H](CO)O1	-8.4	46.5*	·	·	·	50.4*	0.0	7.5
CO/N=C/c1ccc(Oc2ccc(C)cc2)nc1	-2.8	87.4*	18.2	10.2	-1.8	73.2*	-0.1	6.5
COc1ccc(CCNC(=O)COC(=O)Cc2cccc3ccccc23)cc1	-2.1	-2.8	8.5	-2.6	4.9	·	·	·
N#C/C(=C/c1cn(-c2ccccc2)nc1-c1cccc(OCc2ccccc2)c1)C(=O)NCCCn1ccnc1	9.0	29.2	15.7	1.8	-1.6	·	·	·
O=c1ccoc2ccccc12	13.6	-3.2	·	·	·	·	·	·
O=C(Nc1cccc(-c2csc(Nc3cccc(C(F)(F)F)c3)n2)c1)c1ccccc1	-12.0	46.2*	-1.4	-0.6	-0.5	23.4	-1.0	-15.2
COc1ccccc1N1CCN(C(=O)c2ccc(-c3ccccc3)cc2)CC1	-3.3	73.5*	12.2	10.7	-0.2	40.3	-1.4	-8.6
O=C(CSc1ccc(Cl)cc1)N1CCN(c2ccc(Cl)cc2[N+](=O)[O-])CC1	-1.4	82.4*	5.3	18.7	-0.3	76.0*	1.8	8.5
CCOc1cc(/C=N/NC(=O)c2ccc(NC(=O)C3CC3)cc2)ccc1O	-14.8	3.6	0.1	-13.7	-4.3	·	·	·
CCOC(=O)C1CCCCN1C(=O)c1ccc2nc(Cc3ccc(OC)cc3)oc2c1 (stereo not given)	1.8	61.1*	9.5	-11.4	-5.2	49.0	0.2	3.2

Source: PubChem (Sanford-Burnham Center for Chemical Genomics)
